The source made the active and inactive calls. The calls are words filed in the database; no cut-off is given here.
Columns and labels:
[1] = target: T1, NAD-dependent protein deacetylase sirtuin-1 (Homo sapiens, UniProt Q96EB6); assay: Inhibition of human recombinant N-terminal GST-tagged SIRT1 (193 to 741 residues) expressed in Escherichia coli using Ac-Gln-Pro-Lys-Lys(Ac)-AMC (oxo-10) as substrate by fluorescence assay
T1 sequence (Q96EB6 whole entry): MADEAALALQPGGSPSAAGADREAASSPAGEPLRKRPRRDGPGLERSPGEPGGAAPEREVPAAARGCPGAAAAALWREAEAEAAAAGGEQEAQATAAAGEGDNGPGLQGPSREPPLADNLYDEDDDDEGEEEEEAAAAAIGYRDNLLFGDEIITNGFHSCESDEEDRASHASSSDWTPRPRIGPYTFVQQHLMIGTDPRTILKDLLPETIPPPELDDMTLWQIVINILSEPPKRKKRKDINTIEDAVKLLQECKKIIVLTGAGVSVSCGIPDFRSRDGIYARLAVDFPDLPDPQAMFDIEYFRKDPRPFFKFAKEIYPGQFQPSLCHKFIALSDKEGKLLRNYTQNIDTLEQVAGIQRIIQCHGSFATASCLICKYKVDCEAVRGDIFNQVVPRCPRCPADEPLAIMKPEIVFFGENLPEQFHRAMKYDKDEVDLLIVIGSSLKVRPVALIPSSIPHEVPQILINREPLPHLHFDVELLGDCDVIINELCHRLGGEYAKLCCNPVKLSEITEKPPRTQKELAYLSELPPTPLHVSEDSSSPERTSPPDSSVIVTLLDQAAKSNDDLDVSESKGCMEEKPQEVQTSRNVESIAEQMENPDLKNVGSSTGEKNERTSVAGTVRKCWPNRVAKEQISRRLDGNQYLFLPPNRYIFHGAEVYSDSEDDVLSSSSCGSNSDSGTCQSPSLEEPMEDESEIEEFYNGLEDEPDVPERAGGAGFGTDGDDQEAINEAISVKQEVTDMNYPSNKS

[2] = target: T2, NAD-dependent protein deacetylase sirtuin-2 (Homo sapiens, UniProt Q8IXJ6); assay: Inhibition of human C-terminal His-tagged SIRT2 (50 to 356 residues) expressed in Escherichia coli using Ac-Gln-Pro-Lys-Lys(pro)-AMC (oxo-11) as substrate by fluorescence assay
T2 sequence (Q8IXJ6 whole entry): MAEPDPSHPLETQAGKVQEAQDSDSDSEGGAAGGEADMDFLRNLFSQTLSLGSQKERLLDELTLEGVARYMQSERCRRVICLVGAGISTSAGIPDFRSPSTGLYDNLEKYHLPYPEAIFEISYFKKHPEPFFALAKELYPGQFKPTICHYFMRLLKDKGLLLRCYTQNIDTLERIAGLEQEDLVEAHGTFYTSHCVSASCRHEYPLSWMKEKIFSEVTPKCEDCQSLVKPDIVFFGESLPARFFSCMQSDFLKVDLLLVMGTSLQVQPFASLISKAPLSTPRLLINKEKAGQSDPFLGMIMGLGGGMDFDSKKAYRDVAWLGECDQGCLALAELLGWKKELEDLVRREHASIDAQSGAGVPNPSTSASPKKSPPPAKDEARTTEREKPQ

[3] = target: T3, NAD-dependent protein deacetylase sirtuin-1 (Homo sapiens) (UniProt Q96EB6); assay: Inhibition of human N-terminal GST-tagged SIRT1 (193 to 741 residues) expressed in Escherichia coli preincubated with NAD+ for 30 mins using Ac-Gln-Pro-Lys-Lys(Ac)-AMC (oxo-10) as substrate at 1 to 100 uM measured after 90 mins by fluorescence assay; conditions: dose microM 1-100, time 120.0 min
T3 sequence (whole entry): T1 sequence (Q96EB6 whole entry)
In short: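 Recombinant SIRT1 (100 nM) preincubated 30 min with compound, either with or without NAD+ (500 μM), before the fluorogenic deacetylation read-out. Single-dose %-inhibition. Two independent experiments in duplicate, standard deviation.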

[4] = target: T4, NAD-dependent protein deacetylase sirtuin-2 (Homo sapiens) (UniProt Q8IXJ6); assay: Inhibition of human recombinant C-terminal His-tagged SIRT2 (50 to 356 residues) deacetylation activity in presence of substrate and NAD+ incubated for 60 mins measured after 90 mins by fluorescence assay
T4 sequence (whole entry): T2 sequence (Q8IXJ6 whole entry)
In short: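 Recombinant SIRT2 (100 nM or 250 nM) incubated with fluorogenic thioacyl or oxo lysine-AMC substrates plus NAD+. Deacylation read by fluorescence. Two independent experiments in duplicate, standard deviation.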

[5] = Metabolic stability of compound in human serum assessed as half life incubated for >10 mins measured after 90 mins by HPLC analysis; type: ADME, cell-free
[6] = target: T5, NAD-dependent protein deacetylase sirtuin-3, mitochondrial (Homo sapiens) (UniProt Q9NTG7); assay: Inhibition of human N-terminal GST-tagged SIRT3 (102 to 399 residues) expressed in Escherichia coli using Ac-Gln-Pro-Lys-Lys(but)-AMC (oxo-12) as substrate at 100 uM by fluorescence assay relative to control
T5 sequence (whole entry): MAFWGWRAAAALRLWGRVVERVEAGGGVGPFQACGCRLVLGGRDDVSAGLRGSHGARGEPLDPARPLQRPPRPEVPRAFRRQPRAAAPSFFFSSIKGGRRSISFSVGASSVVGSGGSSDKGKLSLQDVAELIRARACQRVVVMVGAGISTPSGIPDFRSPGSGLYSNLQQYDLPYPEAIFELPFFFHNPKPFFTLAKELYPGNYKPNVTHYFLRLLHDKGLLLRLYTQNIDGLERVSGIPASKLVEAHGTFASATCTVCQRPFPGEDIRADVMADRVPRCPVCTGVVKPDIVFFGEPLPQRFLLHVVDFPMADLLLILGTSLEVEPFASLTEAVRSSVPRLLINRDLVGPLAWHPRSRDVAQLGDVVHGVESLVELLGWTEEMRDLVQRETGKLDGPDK

[7] = target: T3, NAD-dependent protein deacetylase sirtuin-1 (Homo sapiens); assay: Inhibition of human recombinant N-terminal GST-tagged SIRT1 (193 to 741 residues) deacetylation activity in presence of substrate and NAD+ at 15 uM after 15 to 60 mins by reversed-phase UPLC-MS analysis; conditions: time min 15-60
[8] = target: T3, NAD-dependent protein deacetylase sirtuin-1 (Homo sapiens); assay: Inhibition of human N-terminal GST-tagged SIRT1 (193 to 741 residues) expressed in Escherichia coli preincubated without NAD+ for 30 mins using Ac-Gln-Pro-Lys-Lys(Ac)-AMC (oxo-10) as substrate at 1 to 100 uM measured after 90 mins by fluorescence assay; conditions: dose microM 1-100, time 30.0 min
[9] = target: T3, NAD-dependent protein deacetylase sirtuin-1 (Homo sapiens); assay: Inhibition of SIRT1 in HEK293 cells assessed as increase in p53 acetylation co-treated with TSA at 25 uM for 6 hrs by western blot analysis; type: cell-based
In short: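 HEK293 cells exposed 6 h to compound at 25 μM together with TSA (1 μM). Whole-cell lysates immunoblotted for Ac-p53 (K382) and total p53. Ratio Ac-p53/p53 normalized to DMSO control. Two independent experiments in duplicate, SEM.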

[10] = target: T3, NAD-dependent protein deacetylase sirtuin-1 (Homo sapiens); assay: Inhibition of human recombinant N-terminal GST-tagged SIRT1 (193 to 741 residues) deacetylation activity in presence of substrate and NAD+ at 15 uM after 30 mins by reversed-phase UPLC-MS analysis relative to control
[11] = target: T3, NAD-dependent protein deacetylase sirtuin-1 (Homo sapiens); assay: Inhibition of human recombinant N-terminal GST-tagged SIRT1 (193 to 741 residues) deacetylation activity in presence of substrate and NAD+ at 15 uM after 60 mins by reversed-phase UPLC-MS analysis relative to control

Row | Structure (SMILES) | IC50 [1] | IC50 [2] | inhibition [3] | inhibition [4] | half-life [5] | inhibition [6] | inhibition [7] | inhibition [8] | inhibition [9] | inhibition [10] | inhibition [11]
1 | CCC(=S)NCCCC[C@H](NC(=O)OCc1ccccc1)C(=O)N[C@@H](Cc1c[nH]c2ccccc12)C(=O)NC(C)C | 510 nM | 2200 nM | inactive | inactive | 7 h | 19% | Active | inactive | – | – | –
2 | CC(=S)NCCCC[C@H](NC(=O)OCc1ccccc1)C(=O)N[C@@H](Cc1c[nH]c2ccccc12)C(=O)NC(C)C | – | – | Active | inactive | > 7 h | – | – | – | Active | 3% | 7%

Source: ChEMBL document CHEMBL4725432, “Dethioacylation by Sirtuins 1-3: Considerations for Drug Design Using Mechanism-Based Sirtuin Inhibition” (ACS Med Chem Lett, 2020)
